Results from PMC2966122 (The Journal of Biological Chemistry, 2010).
Values belong to the molecule of their own block, whether it stands above or below them.

Legend:
Fluorescence anisotropy = assay type: binding; settings: for Affinity for 3-sialylated galactosides: probes 6–9 (6–8 for Xenopus); for Affinity for 3-sialylated galactosides / Affinity for GlcNAcβ1–3-substituted galactosides: relative to human wild type galectin-3; for Affinity for GlcNAcβ1–3-substituted galactosides: probes 9–15; for Binding to glycans where LacNAc or Galβ1–3GlcNAc is likely in site C-D: e.g. probes 2, 3, 7 and 8
Procedure, shortened: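 Equilibrium fluorescence anisotropy with 0.1 μM fluorescein-tagged saccharide probe (15 probes) titrated with 0.05–80 μM lactose-freed galectin. Read at room temperature and after incubation on ice (about 4 °C), ex 485/em 520 nm. Kd derived from the binding curve using probe-alone (A0) and saturated (Amax) anisotropy, with Amax extrapolated for partial curves. Not detected if anisotropy stayed ≤50 mA at 50 μM galectin.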

[1] = Glycan array binding of FITC-labeled galectins; settings: for Glycans bound on the array (overall): all glycans of the array; for Affinity for sialylated (and sulfated) galactosides on the array: site B; for Glycans bound on the array: 200 μg/ml galectin
Procedure, shortened: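 The printed array carries 406 glycans, six spots each, on NHS-activated glass. FITC-galectins at 200 μg/ml in Tris-buffered saline pH 7.4 (2 mM CaCl2, 2 mM MgCl2, 1% BSA, 0.05% Tween 20) were incubated 60 min at room temperature in the dark under a coverslip, then washed and dried. Slides were scanned at 488 nm and read as RFU (ceiling 40,000). Highest and lowest spots were dropped and the remaining four averaged.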

TNFα-primed neutrophils = assay: NADPH oxidase activation of TNFα-primed neutrophils; assay type: cell-based, human; settings: for Activation of primed neutrophils (release of oxygen radicals): dose response relative to wild type galectin-3 run in parallel, up to 3.5 μM
Procedure, shortened: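 Human neutrophils (1 × 10^7/ml) were primed 20 min at 37 °C with TNFα 10 ng/ml. Tubes held 10^6 cells and were equilibrated 5 min at 37 °C before galectin was added. Chemiluminescence was recorded continuously. Extracellular superoxide was read with HRP (4 units) plus isoluminol (6 × 10^-5 M). Intracellular ROS was read with SOD (50 units), catalase (2000 units) and luminol (2 × 10^-5 M). Peak responses were normalized to the parallel 3.5 μM wild-type peak.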

neutrophils [2] = assay: Galectin binding to neutrophils; assay type: cell-based, human; settings: FITC-labeled galectin 40 μg/ml
Procedure, shortened: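 Human blood neutrophils from buffy coats (dextran sedimentation, Ficoll-Paque) were pretreated at 37 °C with or without TNFα, or held at 4 °C without it. They were then incubated 1 h at 4 or 37 °C with FITC-galectin (40 μg/ml) and washed twice in PBS/0.02% NaN3/EDTA. Flow cytometry gave geometric mean fluorescence from three neutrophil batches (mean, S.E.), with paired one-tailed t tests.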

SKBR3 cells = assay: Localization of EGFP-galectin-3 and mutants in transfected cells; assay type: cell-based, human; settings: EGFP fusion protein; for Entry into vesicles: stably transfected
Procedure, shortened: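 SKBR3 breast cancer cells were Lipofectamine-transfected with pEGFP-C1 EGFP-galectin-3 constructs and grown in RPMI 1640/10% FBS with 1 mg/ml G418 for ≥2 weeks to obtain stable lines. Cells were grown 1–2 days on coverslips, fixed in 4% paraformaldehyde, mounted with DAPI and viewed by epifluorescence microscopy. Fluorescent vesicles (dots) per cell were counted in 300 cells per construct.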

[3] = cited from earlier work
MDCK cells = settings: EGFP fusion protein in MDCK cells; cited from earlier work
neutrophils [4] = settings: cited from earlier work
Shigella bacteria = settings: cited from earlier work
[5] = cited from earlier work; remark: listed apart in the source
[6] = cited from earlier work; remark: listed apart in the source
[7] = tested on: intracellular anti-apoptotic effect; settings: cited from earlier work
[8] = tested on: N-Ras to K-Ras activation; settings: cited from earlier work
[9] = compared with human galectin-3; cited from earlier work

- Affinity for glycans with GalNAcα in site B on the array ([1]; but not those with Galα (blood group B type)): selective loss of affinity
Molecule: A146Q: Human galectin-3 point mutant in site B, Ala-146 to Gln
- Affinity for 3-sialylated galactosides (Fluorescence anisotropy): slightly reduced affinity
- Affinity for GlcNAcβ1–3-substituted galactosides (Fluorescence anisotropy): retained affinity, albeit lower

- Binding to glycans where LacNAc or Galβ1–3GlcNAc is likely in site C-D (Fluorescence anisotropy): lost binding
- Glycans bound on the array (overall) [1]: bound a few more glycans
- Background binding, maximum ([1]; remaining 227 glycans not expected to bind galectins): 2674 RFU
Molecule: R186I: Human galectin-3 mutant replacing Arg-186 with Ile, as found in galectin-8N
- Affinity for glycans with Lac in site C-D (Fluorescence anisotropy; relative to wild type): retained reduced affinity

- Affinity for sialylated (and sulfated) galactosides on the array ([1]; relative to wild type): lost affinity
Molecule: K176L: Human galectin-3 point mutant in site B, Lys-176 to Leu
- Activation of primed neutrophils (release of oxygen radicals) (TNFα-primed neutrophils): clearly increased potency
- Binding to primed and non-primed neutrophils (neutrophils [2]): about equally well
- Increase in binding after TNFα priming (neutrophils [2]): 30–50%
- Affinity for 3-sialylated galactosides (Fluorescence anisotropy): lost affinity
- Affinity for GlcNAcβ1–3-substituted galactosides (Fluorescence anisotropy): significantly better than wild type galectin-3

- Binding to glycans where LacNAc or Galβ1–3GlcNAc is likely in site C-D (Fluorescence anisotropy): lost binding
- Glycans bound on the array (overall) [1]: bound only one glycan
Molecule: R186S: Human galectin-3 mutant replacing Arg-186 with Ser (site D)
- Binding to primed and non-primed neutrophils (neutrophils [2]): did not bind any of the neutrophil preparations
- Affinity for glycans with Lac in site C-D (Fluorescence anisotropy; relative to wild type): retained reduced affinity
- Entry into vesicles (SKBR3 cells): not visible in vesicles
- Ability to bind human serum glycoproteins [3]: completely lost the ability to bind human serum glycoproteins
- Vesicle entry and apical targeting of glycoproteins (MDCK cells): did not enter vesicles and did not direct apical targeting of glycoproteins
- Ability to promote the phagocytosis of apoptotic cells by neutrophils (neutrophils [4]): lost
- Accumulation around invading Shigella bacteria (Shigella bacteria): did not accumulate around invading Shigella bacteria

- Binding of galactosides with 3-linked N-glycoloyl neuraminic acid (NeuGc) ([1]; compared with NeuAc): equally well
- Glycans bound on the array ([1]; glycans with a LacNAc available for binding in site C-D): 45 of 94
- Glycans bound on the array ([1]; glycans with available Galβ1–3GlcNAc): 15 of 36
- Glycans bound on the array ([1]; glycans with only Galβ1–3GalNAc available): did not bind at all
- Glycans bound on the array ([1]; glycans with only lactose available): 6 of 24
Molecule: wild type galectin-3: Recombinant human galectin-3 produced in E. coli; expressed as EGFP fusion in SKBR3 cells
- Binding to primed and non-primed neutrophils (neutrophils [2]): about equally well
- Increase in binding after TNFα priming (neutrophils [2]): 30–50%
- Entry into vesicles (SKBR3 cells): entered vesicles in some of the cells
- Cells with dots (galectin containing vesicles) (SKBR3 cells; depending on how confluent the cells were): 15–30 % of cells
- Affinity for Galβ1–3GalNAc lower than for LacNAc [5]: 10–50 fold
- Enhancement of binding affinity by addition of GalNAcα1–3 or Galα1–3 [6]: 10–25 fold

- Affinity for sialylated (and sulfated) galactosides on the array ([1]; relative to wild type): lost affinity
Molecule: R144S: Human galectin-3 point mutant in site B, Arg-144 to Ser
- Affinity for the GalNAcα extended galactoside (Fluorescence anisotropy; probe 5 (A-tetrasaccharide), relative to wild type): increased affinity
- Affinity for 3-sialylated galactosides (Fluorescence anisotropy): lost affinity
- Affinity for GlcNAcβ1–3-substituted galactosides (Fluorescence anisotropy): lost affinity

Molecule: G182A: Human galectin-3 point mutant near site C, Gly-182 to Ala
- Intracellular anti-apoptotic effect [7]: lost
- Entry into vesicles (SKBR3 cells): much fewer in number per cell
- Induction of a shift from N-Ras to K-Ras activation [8]: lost
- Binding to Galβ1–3GlcNAc containing glycans on the array ([1]; relative to wild type): preferentially, although not exclusively, lost binding

Molecule: K176L/N180T: Human galectin-3 double mutant obtained by a mistake in primer design
- Concentration inducing significant neutrophil activation (TNFα-primed neutrophils; TNFα-primed neutrophils): ≤ 0.2 µM
- Activation of primed neutrophils (release of oxygen radicals) (TNFα-primed neutrophils): clearly increased potency
- Affinity for some of the longer GlcNAcβ-extended galactosides (Fluorescence anisotropy; compared with K176L): slightly increased affinity

B1: Rat galectin-3: Rat galectin-3 orthologue, not available for study here; literature data (protein, UniProt P08699 2-262, looked up)
Galectin-3: ADGFSLNDALAGSGNPNPQGWPGAWGNQPGAGGYPGASYPGAYPGQAPPGGYPGQAPPSAYPGPTGPSAYPGPTAPGAYPGPTAPGAFPGQPGGPGAYPSAPGAYPSAPGAYPATGPFGAPTGPLTVPYDMPLPGGVMPRMLITIIGTVKPNANSITLNFKKGNDIAFHFNPRFNENNRRVIVCNTKQDNNWGREERQSAFPFESGKPFKIQVLVEADHFKVAVNDVHLLQYNHRMKNLREISQLGIIGDITLTSASHAMI
- Lower affinity for NeuAcα2–3Lac [9]: ~5 fold

B2: Mouse galectin-3: Recombinant mouse galectin-3 orthologue (protein, UniProt P16110 2-264, looked up)
Galectin-3: ADSFSLNDALAGSGNPNPQGYPGAWGNQPGAGGYPGAAYPGAYPGQAPPGAYPGQAPPGAYPGQAPPSAYPGPTAPGAYPGPTAPGAYPGQPAPGAFPGQPGAPGAYPQCSGGYPAAGPYGVPAGPLTVPYDLPLPGGVMPRMLITIMGTVKPNANRIVLDFRRGNDVAFHFNPRFNENNRRVIVCNTKQDNNWGKEERQSAFPFESGKPFKIQVLVEADHFKVAVNDAHLLQYNHRMKNLREISQLGISGDITLTSANHAMI
- Affinity for GlcNAcβ1–3-substituted galactosides (Fluorescence anisotropy): lower affinity for all the saccharide probes tested and most significantly for the ones extended by GlcNAcβ
- Affinity for all the saccharide probes tested (Fluorescence anisotropy; relative to human galectin-3): lower affinity
